Screens as filed in PubChem BioAssay.
Cneo AK release – Cryptococcus neoformans lysis via adenylate kinase release; C. neoformans lysis, adenylate kinase release luminescence, 4 h; normalised: neutral wells 0, clomiphene wells 100; lysis activity, % at 15 µM; actives 0.2% (n = 360,000); AID 651654;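 active = mean lysis activity across replicates of at least 80%, whatever share of replicates individually reach that level; inactive = mean lysis activity below 80%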
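Assay system: C. neoformans cells. Amount: yeast cell density of 5 × 10^6 cells/mL. Technique: AK luminescence. Buffer or medium: YPD. Times: static 4 h at 37 °C with compound, 1 h detection. Dosing: single-point compound dose. Read-out: lysis from increased AK signal.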
Yeast superoxide – yeast age-related superoxide inhibition as caloric restriction mimetic. S. cerevisiae aged cells, superoxide DHE fluorescence; hits give low values. superoxide response (% of plate mean), % at 10 µM. actives 0.18% (n = 330,000). AID 2690;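 active = superoxide response under a set limit, about three screen SD below normal, cut at about 65% in these data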;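 also: yeast aged for seven days with compound at 30 °C before DHE staining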
Mot1-301 SUMO – SUMOylation pathway inhibition by Mot1-301 growth rescue; S. cerevisiae Mot1-301 growth rescue, ATP luminescence, 38.5C; percent above DMSO median, 100 means doubled; actives 1% (n = 320,000); AID 2716; growth rescue, % at 18.8 µM;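 active = every valid replicate shows activation above 250% relative to neutral control wells; inactive = the rest, any valid replicate at or below 250%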
rRNA inh HTS – inhibits bacterial ribosomal RNA function over humanized ribosomes | E. coli WT GFP vs humanized-ribosome RFP mutants, fluorescence, 24 h; hits give low values; DMSO median 0, no signal -100 | GFP signal change (wild-type ribosome), % (test concentration not listed) | actives 1.6% (n = 350,000) | AID 720706;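 active = significant combined selectivity score with lowered wild-type GFP, culture density cut under 30%, mutant RFP and density less affected; inactive = any of these conditions unmet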
PglD inh – blocks C. jejuni PglD acetyltransferase activity; purified PglD enzyme, DTNB colorimetric CoA detection; inhibition, % at 12.5 µM; actives 0.098% (n = 360,000); in the data active = inhibition above about 16%, passing the limit was not always enough
Hits are given with their value. This is a sample that favours compounds with a hit; in the whole collection about 2.2% have one here.

For CC(C)(C)C(=O)N1CCN(c2ccc([N+](=O)[O-])cc2-n2cccc2)CC1 the results were Cneo AK release inactive, Yeast superoxide inactive, Mot1-301 SUMO inactive, rRNA inh HTS inactive and PglD inh inactive.
Screening Cn1cc(CCCC(=O)NCc2ccc(F)cc2)c2ccccc21 returned Cneo AK release inactive, Yeast superoxide inactive, Mot1-301 SUMO inactive, rRNA inh HTS -37 and PglD inh inactive.
For O=C1C=C(NCCc2cc(Br)c(O)c(Br)c2)C(=O)c2ncccc21 the results were rRNA inh HTS -27.
`CCN(CC)c1ccc(C(=C2C=CC(=[N+](CC)CC)C=C2)c2ccccc2)cc1` gave rRNA inh HTS -56.
`COc1ccc(/C=C/C(=O)Nc2cc(S(=O)(=O)N3CCCCC3)ccc2N2CCCCC2)cc1OC` gave Cneo AK release inactive, Yeast superoxide inactive, Mot1-301 SUMO inactive and PglD inh inactive.
O=C(CSc1nc2ccccc2[nH]1)Nc1ccc(F)c(F)c1 was read as Cneo AK release inactive, Yeast superoxide inactive, Mot1-301 SUMO inactive and PglD inh inactive.
Cc1noc(C)c1S(=O)(=O)Nc1ccc2c(c1)C(=O)N([C@@H](C)CO)C[C@@H](C)[C@H](CN(C)Cc1ccc3c(c1)OCO3)OCCCC[C@H](C)O2 was read as Cneo AK release 101, rRNA inh HTS inactive and PglD inh inactive.
Screening Cn1cc(/C=N/NC(=O)c2ccccc2O)c2ccccc21 returned Cneo AK release inactive, Yeast superoxide inactive, Mot1-301 SUMO inactive, rRNA inh HTS inactive and PglD inh inactive.
Screening O=C(NC1CCCC1)N1CCCCN2[C@H](CO)[C@@H](c3ccc(-c4cncnc4)cc3)[C@H]2C1 returned Cneo AK release 106, rRNA inh HTS inactive and PglD inh inactive.
COc1cccc(NC(=O)c2nc(S(C)(=O)=O)ncc2Cl)c1 was read as Cneo AK release inactive, Yeast superoxide inactive, Mot1-301 SUMO inactive, rRNA inh HTS inactive and PglD inh inactive.
`CC(C)CCOc1cccc(OCC(=O)Nc2ccncc2)c1` gave Cneo AK release inactive, Yeast superoxide inactive, Mot1-301 SUMO 317, rRNA inh HTS inactive and PglD inh inactive.
`COc1cccc(/C=N/NC(=O)CNC(=O)C2COc3ccccc3O2)c1O` (stereo not given) gave rRNA inh HTS -20.
C[C@@H]1CCCCO[C@H](CN(C)C(=O)c2ccccc2)[C@H](C)CN([C@@H](C)CO)C(=O)c2cc(N(C)C)ccc2O1 was read as Cneo AK release inactive, rRNA inh HTS inactive and PglD inh inactive.
Screening CCCCN(C(=O)CCn1c(=O)oc2ccccc21)c1ccccc1 returned Cneo AK release inactive, Yeast superoxide inactive, Mot1-301 SUMO inactive, rRNA inh HTS -27 and PglD inh inactive.
Screening Cc1ccc(S(=O)(=O)Nc2ccc3c(c2)C(=O)N([C@@H](C)CO)C[C@H](C)[C@@H](CN(C)C(=O)C2CCCCC2)OCCCC[C@@H](C)O3)cc1 returned Cneo AK release inactive, rRNA inh HTS inactive and PglD inh inactive.
`CCOc1ccccc1OCCCC(=O)N1CCN(S(=O)(=O)c2cc(F)ccc2F)CC1` gave Cneo AK release inactive, rRNA inh HTS -20 and PglD inh inactive.
`Cc1cc(C)cc(OCC(O)CN2CCN(Cc3ccc4c(c3)OCO4)CC2)c1` (stereo not given) gave Yeast superoxide inactive, Mot1-301 SUMO 310 and rRNA inh HTS inactive.
`O=C(C[C@@H]1CC[C@@H]2[C@H](COC[C@H](O)CN2S(=O)(=O)c2ccc(Oc3ccccc3)cc2)O1)NC1CCC1` gave Cneo AK release 95, rRNA inh HTS inactive and PglD inh inactive.
`C[C@@H]1CCCCO[C@@H](CN(C)C(=O)Nc2cccc3ccccc23)[C@@H](C)CN([C@H](C)CO)C(=O)c2cc(NC(=O)Nc3cccc4ccccc34)ccc2O1` gave Cneo AK release inactive, rRNA inh HTS inactive and PglD inh inactive.
O=C(O)c1cccc2cccc(-c3c4ccc(=O)c(O)c-4oc4c(O)c(O)ccc34)c12 was read as rRNA inh HTS -22.
CCO[C@@H]1OC(C(=O)N2CCCC2)=C[C@H](c2ccc3c(c2)OCO3)[C@H]1CCCO was read as Cneo AK release inactive.
For CO[C@H]1CN(C)C(=O)c2cc(NC(=O)NC(C)C)ccc2OC[C@@H](C)N(C(=O)CC2CC2)C[C@H]1C the results were Cneo AK release inactive, rRNA inh HTS inactive and PglD inh inactive.
For C[C@H](CO)N1C[C@H](C)[C@@H](CN(C)C(=O)C2CCCCC2)Oc2ncc(C#Cc3cccc(F)c3)cc2C1=O the results were Cneo AK release inactive, rRNA inh HTS inactive and PglD inh inactive.
C=CCn1c(SCC(=O)Nc2cc(NC(C)=O)ccc2OC)nnc1-c1ccccn1 was read as Cneo AK release inactive, Yeast superoxide inactive, Mot1-301 SUMO inactive and PglD inh inactive.
CC(=O)Nc1nnc(S(N)(=O)=O)s1 was read as Cneo AK release inactive, Yeast superoxide inactive, Mot1-301 SUMO inactive and PglD inh inactive.
Cc1noc(C)c1S(=O)(=O)Nc1cccc2c1O[C@H](CN(C)Cc1ccc(C(=O)Nc3ccccc3N)cc1)[C@H](C)CN([C@@H](C)CO)C2=O was read as Cneo AK release inactive, rRNA inh HTS inactive and PglD inh inactive.
Cc1ccc(S(=O)(=O)Nc2ccc3c(c2)C(=O)N([C@@H](C)CO)C[C@H](C)[C@H](CN(C)S(=O)(=O)c2ccc(Cl)cc2)OCCCC[C@@H](C)O3)cc1 was read as Cneo AK release 103, rRNA inh HTS inactive and PglD inh inactive.
Screening O=C(CN1C(=O)C2C3CC(C(Br)C3Br)C2C1=O)Nc1ccc(C(=O)O)cc1 (stereo not given) returned Cneo AK release inactive, Yeast superoxide 54, Mot1-301 SUMO inactive, rRNA inh HTS inactive and PglD inh inactive.
Screening O=C(CCSCCC(=O)NN=Cc1ccccc1O)NN=Cc1ccccc1O returned rRNA inh HTS inactive.
S=c1[nH]nc(-c2ccc3ccccc3n2)n1-c1ccc2c(c1)OCCO2 was read as Yeast superoxide inactive, Mot1-301 SUMO inactive and rRNA inh HTS -32.7.
For CC(C)NC(=O)N(C)C[C@@H]1OCCCC[C@@H](C)Oc2ccc(NC(=O)CCCN(C)C)cc2C(=O)N([C@H](C)CO)C[C@H]1C the results were Cneo AK release inactive, rRNA inh HTS inactive and PglD inh inactive.
C[C@H]1CN([C@@H](C)CO)C(=O)c2cc(-c3ccccc3)cnc2O[C@@H]1CN(C)C(=O)c1ccccn1 was read as Cneo AK release 105, rRNA inh HTS inactive and PglD inh inactive.
Screening C[C@@H]1CCCCO[C@@H](CN(C)Cc2ccc(C(F)(F)F)cc2)[C@@H](C)CN([C@@H](C)CO)C(=O)c2cc(NS(=O)(=O)c3cn(C)cn3)ccc2O1 returned Cneo AK release 91, rRNA inh HTS inactive and PglD inh inactive.
For O=C(COC(=O)/C=C/c1cccc(Cl)c1)Nc1cccc(S(=O)(=O)NC2=NCCC2)c1 the results were Cneo AK release inactive, Yeast superoxide inactive, Mot1-301 SUMO inactive, rRNA inh HTS inactive and PglD inh inactive.
`N#Cc1c(N)nc2c(c1-c1ccncc1)CCCCC2` gave Cneo AK release inactive, Yeast superoxide inactive, Mot1-301 SUMO inactive and PglD inh inactive.
Screening NNC(=O)c1csc(Cc2c(Cl)sc3ccc(Cl)cc23)n1 returned Cneo AK release inactive, Yeast superoxide inactive, Mot1-301 SUMO inactive, rRNA inh HTS -31 and PglD inh inactive.
